Assay results as given in PMC10147382 (ACS chemical neuroscience, 2022).
Where “and” joins values, the source holds several entries; their conditions need not be identical. Equal entries are not always repeated. Where two headings read alike, the source gives them in different places.

What was measured:
[1] = test system: mice; assay: Head twitch response; type: in vivo, mouse; conditions: for HTR response: 15 min period
[2] = target: T1, 5-HT2A receptor (Homo sapiens, UniProt P28223); assay: G protein; type: cell-based; conditions: for decrease in potency versus the alpha-methyl (DOx) counterpart: Gq dissociation (Gq versus G11 for Ariadne/DOM)
Target sequence in this assay (P28223 whole entry): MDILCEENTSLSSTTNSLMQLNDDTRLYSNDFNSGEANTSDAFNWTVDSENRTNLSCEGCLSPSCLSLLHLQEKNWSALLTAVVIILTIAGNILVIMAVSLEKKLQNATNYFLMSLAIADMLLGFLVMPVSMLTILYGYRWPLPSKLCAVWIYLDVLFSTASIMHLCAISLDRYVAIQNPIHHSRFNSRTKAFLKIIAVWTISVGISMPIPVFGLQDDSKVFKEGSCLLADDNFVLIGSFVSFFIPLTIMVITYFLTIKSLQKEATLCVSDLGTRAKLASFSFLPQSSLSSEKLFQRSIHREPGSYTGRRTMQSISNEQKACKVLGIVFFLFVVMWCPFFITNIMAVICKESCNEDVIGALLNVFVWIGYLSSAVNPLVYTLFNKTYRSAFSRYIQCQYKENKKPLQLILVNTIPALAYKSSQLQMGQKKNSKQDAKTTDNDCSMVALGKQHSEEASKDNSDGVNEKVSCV

[3] = target: T1, 5-HT2A receptor; assay: Radioligand displacement assay; type: binding; conditions: standard radioligand 125I-DOI
Target sequence in this assay (P28223 whole entry): as above

[4] = target: T1, 5-HT2A receptor; assay: Calcium flux assay; type: cell-based
Outline: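 Flp-In 293 T-Rex cells stably carry tetracycline-inducible human 5-HT2A or 5-HT2C. Expression is induced with tetracycline (2 ug/mL) the day before, with about 7,500 cells/well in 1% dialyzed FBS. Cells are loaded with Fluo-4 Direct for 1 h at 37°C in HBSS/20 mM HEPES pH 7.4 with 2.5 mM probenecid, then held 15 min at RT. Fluorescence is read 10 s baseline, then 5-10 min after drug. Peak fold-over-basal or AUC is normalized to % 5-HT, with EC50/Emax from nonlinear regression.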
Target sequence in this assay (P28223 whole entry): as above

[5] = test system: 5-HT2A receptors; conditions: cited from earlier work
[6] = test system: 5-HT2A receptors; conditions: cited from earlier work; remark: listed apart in the source
[7] = target: T2, 5-HT2B receptor (Homo sapiens, UniProt P41595); assay: G protein; type: cell-based
[8] = test system: humans; conditions: cited from earlier work
[9] = target: T1, 5-HT2A receptor; assay: β-arrestin2 recruitment BRET assay; type: cell-based; conditions: for efficacy: normalized to 5-HT
Target sequence in this assay (P32121 whole entry): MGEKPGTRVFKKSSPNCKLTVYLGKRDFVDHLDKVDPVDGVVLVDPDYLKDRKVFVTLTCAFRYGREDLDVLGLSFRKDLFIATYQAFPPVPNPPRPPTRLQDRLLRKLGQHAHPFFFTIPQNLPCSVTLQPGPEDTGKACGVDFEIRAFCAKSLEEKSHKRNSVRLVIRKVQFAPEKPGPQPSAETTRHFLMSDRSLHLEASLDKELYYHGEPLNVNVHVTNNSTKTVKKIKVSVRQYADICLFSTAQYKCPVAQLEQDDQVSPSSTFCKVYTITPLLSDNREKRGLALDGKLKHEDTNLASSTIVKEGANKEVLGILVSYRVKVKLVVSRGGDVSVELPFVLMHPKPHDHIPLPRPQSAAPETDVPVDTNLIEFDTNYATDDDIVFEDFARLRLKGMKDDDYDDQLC
Target sequence in this assay (P28223 whole entry): as the sequence (P28223 whole entry) above

[10] = test system: mice; conditions: cited from earlier work
[11] = test system: 5-HT2C receptors; conditions: cited from earlier work
[12] = test system: mice; assay: Open field test; type: in vivo, mouse; conditions: mouse, in vivo
[13] = target: 5-HT1F receptor (Homo sapiens, UniProt P30939); assay: 5-HTome G protein activation BRET screen; type: cell-based
Outline: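 Human 5-HT receptors (12 in the panel) are tested by G protein-dissociation BRET2. Cells are reverse-transfected about 48 h before assay with receptor:Gα-Rluc8:Beta:GFP2-γ (TRUPATH) at 1:1:1:1 and plated in 1% dFBS. Drug is added in HBSS/20 mM HEPES pH 7.4 with 0.3% BSA and 0.03% ascorbic acid, then incubated 60 min at 37°C. Coelenterazine 400a is 5 uM final. The 510/400 ratio is normalized to % positive control, with EC50/Emax from log(agonist) vs response. Three independent experiments in triplicate.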

[14] = test system: cats; conditions: in comparison to (R)-DOM ref 10; cited from earlier work
[15] = target: T1, 5-HT2A receptor; assay: SafetyScreen44 broad screen; type: binding; conditions: 10 uM Ariadne; positive hit threshold
Outline: (§1)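 Broad binding screen of 44 targets (GPCRs, nuclear receptors, ion channels, monoamine transporters, enzymes) with racemic test compound at 10 uM. Read-out is % displacement of each target's standard radioligand. A positive hit is defined as more than 50% displacement.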
Target sequence in this assay (P28223 whole entry): as above

[16] = target: T3, 5-HT2C receptor (Homo sapiens, UniProt P28335); assay: G protein; type: cell-based
T3 sequence (P28335 33-458): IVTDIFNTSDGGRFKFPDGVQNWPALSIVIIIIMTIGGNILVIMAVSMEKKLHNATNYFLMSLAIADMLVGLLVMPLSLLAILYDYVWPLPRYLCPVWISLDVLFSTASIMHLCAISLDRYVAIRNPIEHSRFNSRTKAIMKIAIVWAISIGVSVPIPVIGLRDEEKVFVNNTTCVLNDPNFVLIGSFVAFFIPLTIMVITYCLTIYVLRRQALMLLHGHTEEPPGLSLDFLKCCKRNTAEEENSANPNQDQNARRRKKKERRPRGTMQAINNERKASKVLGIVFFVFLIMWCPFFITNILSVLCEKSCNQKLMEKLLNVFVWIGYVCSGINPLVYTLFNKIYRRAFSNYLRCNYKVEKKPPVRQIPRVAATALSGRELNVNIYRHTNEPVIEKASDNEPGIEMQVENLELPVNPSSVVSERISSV

[17] = target: norepinephrine transporter (NET) (Homo sapiens, UniProt P23975); assay: SafetyScreen44 broad screen; type: binding; conditions: 10 uM
Outline: as §1

[18] = Brain and plasma pharmacokinetic evaluation; type: in vivo, mouse; conditions: brain and plasma PK
[19] = target: dopamine 2 receptor (Homo sapiens, UniProt P14416); assay: Activity at other aminergic receptors
[20] = target: serotonin transporter (SERT) (Homo sapiens, UniProt P31645); assay: SafetyScreen44 broad screen; type: binding; conditions: 10 uM
Outline: as §1

[21] = target: adrenergic receptors; assay: Activity at other aminergic receptors; conditions: no/low activity
[22] = test system: rats; conditions: cited from earlier work
[23] = target: dopamine 1 receptor (Homo sapiens, UniProt P21728); assay: Activity at other aminergic receptors
[24] = target: dopamine transporter (DAT) (Homo sapiens, UniProt Q01959); assay: SafetyScreen44 broad screen; type: binding; conditions: 10 uM
Outline: as §1

[25] = test system: rats; conditions: cited from earlier work; remark: listed apart in the source
[26] = test system: rat smooth muscle; conditions: compared to serotonin and (R)-DOM ref 11; cited from earlier work
[27] = target: T2, 5-HT2B receptor; assay: SafetyScreen44 broad screen; type: binding; conditions: 10 uM Ariadne; positive hit threshold
Outline: as §1

[28] = phosphoinositide turnover ref 40

T2 sequence (P41595 whole entry): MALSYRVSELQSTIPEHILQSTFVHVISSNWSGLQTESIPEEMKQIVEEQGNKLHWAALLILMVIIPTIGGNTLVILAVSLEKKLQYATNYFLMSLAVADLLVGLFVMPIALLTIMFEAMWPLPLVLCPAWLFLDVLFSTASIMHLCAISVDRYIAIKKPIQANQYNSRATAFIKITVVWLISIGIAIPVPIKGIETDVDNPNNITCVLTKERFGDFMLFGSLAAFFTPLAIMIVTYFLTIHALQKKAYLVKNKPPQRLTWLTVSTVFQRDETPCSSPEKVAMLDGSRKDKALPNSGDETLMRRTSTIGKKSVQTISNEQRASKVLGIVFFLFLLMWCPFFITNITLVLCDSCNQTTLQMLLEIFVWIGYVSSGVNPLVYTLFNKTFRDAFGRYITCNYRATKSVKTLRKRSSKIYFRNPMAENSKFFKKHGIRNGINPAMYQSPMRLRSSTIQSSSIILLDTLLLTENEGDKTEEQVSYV
dopamine transporter (DAT), sequence (Q01959 whole entry): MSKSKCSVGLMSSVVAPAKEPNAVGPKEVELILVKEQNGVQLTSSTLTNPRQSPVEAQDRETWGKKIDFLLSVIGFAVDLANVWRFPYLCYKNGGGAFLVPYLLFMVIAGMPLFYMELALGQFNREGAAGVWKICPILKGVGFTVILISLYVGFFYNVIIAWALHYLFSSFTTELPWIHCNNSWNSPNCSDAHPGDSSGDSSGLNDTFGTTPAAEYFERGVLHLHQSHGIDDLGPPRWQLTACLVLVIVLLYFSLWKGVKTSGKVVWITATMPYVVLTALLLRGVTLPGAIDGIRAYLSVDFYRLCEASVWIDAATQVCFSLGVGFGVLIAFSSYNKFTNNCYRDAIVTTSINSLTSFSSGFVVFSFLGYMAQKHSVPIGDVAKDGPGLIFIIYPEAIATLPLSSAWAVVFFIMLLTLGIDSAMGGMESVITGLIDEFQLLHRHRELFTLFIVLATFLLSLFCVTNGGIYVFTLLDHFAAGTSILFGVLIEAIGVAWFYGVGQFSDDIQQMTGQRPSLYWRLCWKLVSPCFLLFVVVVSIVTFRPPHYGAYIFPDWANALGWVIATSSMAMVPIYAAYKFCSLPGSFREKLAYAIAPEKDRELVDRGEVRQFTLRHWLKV
serotonin transporter (SERT), sequence (P31645 whole entry): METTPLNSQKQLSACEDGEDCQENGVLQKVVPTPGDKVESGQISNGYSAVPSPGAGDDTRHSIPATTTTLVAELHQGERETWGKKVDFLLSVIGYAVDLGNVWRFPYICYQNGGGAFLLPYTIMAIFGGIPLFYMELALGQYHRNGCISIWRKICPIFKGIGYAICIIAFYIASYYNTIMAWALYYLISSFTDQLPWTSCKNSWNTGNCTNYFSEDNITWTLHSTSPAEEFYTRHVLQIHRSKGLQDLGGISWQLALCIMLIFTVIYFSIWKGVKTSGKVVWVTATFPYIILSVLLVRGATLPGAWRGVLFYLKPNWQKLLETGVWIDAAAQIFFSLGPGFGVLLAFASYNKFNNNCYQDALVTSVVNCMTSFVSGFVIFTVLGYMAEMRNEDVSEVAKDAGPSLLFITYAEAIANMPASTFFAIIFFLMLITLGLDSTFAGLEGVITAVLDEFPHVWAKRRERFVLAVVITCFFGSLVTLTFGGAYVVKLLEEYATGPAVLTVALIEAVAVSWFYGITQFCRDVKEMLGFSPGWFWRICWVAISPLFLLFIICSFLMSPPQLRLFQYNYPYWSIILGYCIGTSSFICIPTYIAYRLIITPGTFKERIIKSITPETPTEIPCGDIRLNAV
dopamine 1 receptor, sequence (P21728 whole entry): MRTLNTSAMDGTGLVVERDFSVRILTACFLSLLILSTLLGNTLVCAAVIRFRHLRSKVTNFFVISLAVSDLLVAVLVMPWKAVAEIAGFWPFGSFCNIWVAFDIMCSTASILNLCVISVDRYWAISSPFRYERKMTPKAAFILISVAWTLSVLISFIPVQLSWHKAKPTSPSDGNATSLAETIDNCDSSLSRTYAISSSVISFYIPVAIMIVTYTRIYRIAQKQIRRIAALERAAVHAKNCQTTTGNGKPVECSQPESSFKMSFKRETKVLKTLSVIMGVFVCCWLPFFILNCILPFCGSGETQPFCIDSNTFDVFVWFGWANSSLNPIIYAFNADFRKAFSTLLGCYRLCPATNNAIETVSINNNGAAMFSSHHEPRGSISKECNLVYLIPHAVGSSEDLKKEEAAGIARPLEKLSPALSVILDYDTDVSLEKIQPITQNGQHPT
5-HT1F receptor, sequence (P30939 whole entry): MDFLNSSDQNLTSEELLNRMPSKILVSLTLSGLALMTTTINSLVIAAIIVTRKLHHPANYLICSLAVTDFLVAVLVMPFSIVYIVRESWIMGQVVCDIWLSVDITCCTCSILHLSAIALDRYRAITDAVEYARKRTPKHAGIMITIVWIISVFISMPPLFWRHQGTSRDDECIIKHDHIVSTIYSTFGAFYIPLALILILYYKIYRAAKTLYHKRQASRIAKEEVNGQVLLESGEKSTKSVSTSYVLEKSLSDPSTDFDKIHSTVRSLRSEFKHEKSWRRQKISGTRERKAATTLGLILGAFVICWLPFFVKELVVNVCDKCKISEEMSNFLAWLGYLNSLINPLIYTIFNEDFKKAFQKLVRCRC
norepinephrine transporter (NET), sequence (P23975 whole entry): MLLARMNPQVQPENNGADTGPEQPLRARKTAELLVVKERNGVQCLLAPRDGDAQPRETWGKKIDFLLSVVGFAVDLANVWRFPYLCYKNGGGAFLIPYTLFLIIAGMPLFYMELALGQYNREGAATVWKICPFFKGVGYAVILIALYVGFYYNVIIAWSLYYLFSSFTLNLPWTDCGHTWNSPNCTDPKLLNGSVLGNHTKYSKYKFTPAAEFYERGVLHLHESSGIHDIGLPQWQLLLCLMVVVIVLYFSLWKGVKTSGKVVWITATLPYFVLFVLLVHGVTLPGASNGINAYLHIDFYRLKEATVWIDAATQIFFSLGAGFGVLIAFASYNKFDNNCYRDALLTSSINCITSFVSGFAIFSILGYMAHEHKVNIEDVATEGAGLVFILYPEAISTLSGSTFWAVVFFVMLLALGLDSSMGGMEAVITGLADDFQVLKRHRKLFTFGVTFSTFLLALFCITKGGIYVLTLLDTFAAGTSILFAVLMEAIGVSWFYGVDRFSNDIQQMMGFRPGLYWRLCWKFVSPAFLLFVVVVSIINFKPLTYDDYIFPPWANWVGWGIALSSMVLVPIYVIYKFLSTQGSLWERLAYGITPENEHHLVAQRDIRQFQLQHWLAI

With CCC(N)Cc1cc(OC)c(C(F)(F)F)cc1OC (stereo not shown) [4C-TFM] the “HTR after pretreatment with 5-HT2A antagonist MDL100,907 (volinanserin)” value ([1]; MDL100907 0.01 and 0.032 mg/kg ip 15 min prior) was “completely inhibited”.

For CCCC(N)Cc1cc(OC)c(C)cc1OC (stereo not shown) [5C-D], the “decrease in potency relative to Ariadne” value ([2]; Figure 3D signaling assays) was ~ 2 fold, the “drop in efficacy relative to Ariadne” value ([2]; Figure 3D signaling assays) was ~ 15% and the HTR response ([1]; s.c.) was “indistinguishable from vehicle”.

In the case of CC[C@H](N)Cc1cc(OC)c(C)cc1OC [(S)-Ariadne], the Ki [3] is reported as 220 nM, the EC50 ([4]; read-out: EC50 (calcium flux)) is reported as 132 nM and the “Emax (calcium flux)” value ([4]; relative to 5-HT) is reported as 63%.

For CCN(CC)CCc1c[nH]c2cc(F)ccc12 [6F-DET, 6-fluoro-diethyltryptamine], the Emax [5, 28] is listed as 63%, the “drop in efficacy versus DET” value [5, 28] is listed as 20% and the “weaker signaling potency (EC50 values) versus DET” value [5, 28] is listed as 6 fold. For the same compound, the “affinity for 5-HT2A receptors, DET versus 6F-DET” value [6] was “nearly identical affinity”.

For CCC(N)Cc1cc(OC)c(COC)cc1OC (stereo not shown) [4C-MOM], the “less potent at 5-HT2A compared to Ariadne” value ([2]; Gq dissociation) was “approximately 2 fold”, the HTR response ([1]; s.c.) was “only residual HTR” and the “potency at 5-HT2B compared to Ariadne” value ([7]; Gq dissociation) was “twice as potent”.

For COc1cc(CC(C)N)c(OC)cc1C (stereo not shown) [DOM, 2,5-dimethoxy-4-methyl-amphetamine, reference compound], the “dose producing classic hallucinogen effects” value [8] is given as > 3 mg, the “dose producing detectable psychoactive, sub-hallucinogenic effects” value [8] is given as 1 to 3 mg and the “potency relative to mescaline in humans” value ([8]; per oral administration ref 6) is given as “approximately 100 times”. The Emax ([2]; read-out: Emax (Gq)) was 96% and the efficacy [9] was 103%.

In the case of CCN(CC)CCc1c[nH]c2ccccc12 [DET, diethyltryptamine], the Emax [5, 28] is given as 82% and the “affinity for 5-HT2A receptors, DET versus 6F-DET” value [6] is given as “nearly identical affinity”.

For CN(C)CCc1c[nH]c2cccc(OP(=O)(O)O)c12 [psilocybin], the HTR counts [10] is listed as 15-25 HTR events per 15 min.

In the case of CN(C)CCc1c[nH]c2cccc(O)c12 [psilocin], the “greater signaling potency in comparison to 6F-DET” value [5] is listed as 15 fold, the signaling efficacy ([5]; depending on the specific readout) is listed as 50-70% and the “greater affinity in comparison to 6F-DET” value [11] is listed as 10 fold. For the same compound, the HTR counts [10] was 15-25 HTR events per 15 min.

For CCCc1cc(OC)c(CC(C)N)cc1OC (stereo not shown) [DOPR, reference compound], the “time in the center of the arena” value [12] was “trend for spending less time in the center of the arena”, the “increase in Gq dissociation potency compared to DOM” value ([2]; Gq dissociation) was 20- to 30 fold and the “dose of peak (maximum) HTR” value ([1]; s.c.) was 1 mg/kg. The “time to maximum HTR frequency post-drug administration” value ([1]; s.c.) was 10 min.

For CCC(N)Cc1cc(OC)c(C)cc1OC.Cl (stereo not shown) [Ariadne hydrochloride], the “subjective effect (online experience report)” value (shortened to “subjective effect”) ([8]; 50 mg oral plus 25 mg at 90 min, person 77 kg ref 35) is given as “MDMA-like effect but no psychedelic effects”.

In the case of CCCc1cc(OC)c(CC(N)CC)cc1OC (stereo not shown) [4C-Pr], the “loss in efficacy versus the alpha-methyl (DOx) counterpart” value ([2]; Gq dissociation) is reported as 15%, the “decrease in potency versus the alpha-methyl (DOx) counterpart” value (“decrease … (DOx) counterpart” for short) [2] is reported as 20-30 fold and the “decrease … (DOx) counterpart” value [9] is reported as 10 fold. For the same compound, the “drop in efficacy versus the alpha-methyl (DOx) counterpart” value [9] was 15%.

With COc1cc(CC(C)N)c(OC)cc1I (stereo not shown) [DOI, reference compound] the “increase in Gq dissociation potency compared to DOM” value ([2]; Gq dissociation) was 20- to 30 fold.

With CCC(N)Cc1cc(OC)c(I)cc1OC (stereo not shown) [iodo-Ariadne] the “increase in potency compared to Ariadne” value ([2]; Gq dissociation) was > 10 fold, the “loss in efficacy versus the alpha-methyl (DOx) counterpart” value ([2]; Gq dissociation) was 10% and the “decrease … (DOx) counterpart” value [2] was 10 fold. The EC50 ([2]; read-out: EC50 (Gq), Gq dissociation BRET) was 16 nM, the “decrease … (DOx) counterpart” value [9] was 5 fold and the “drop in efficacy versus the alpha-methyl (DOx) counterpart” value [9] was 20%.

In the case of CCC(N)Cc1cc(OC)c(C)cc1OC (stereo not shown) [Ariadne, 2-amino-1-(2,5-dimethoxy-4-methylphenyl)-butane], the “selectivity of 5-HT2 agonism over 5-HT1F” value [13] is given as 0.5-1 log, the “hallucinogenic / psychoactive effect” value ([8]; 32 mg p.o. ref 6) is given as “no hallucinogenic effect but a mild threshold psychoactive effect” and the “subjective effect” value ([8]; 75 mg orally, male ref 36) is given as “mild MDMA-like effects, but no obvious hallucinogenic effect”. The “subjective effect” value ([8]; 125 mg orally, female ref 37) was “unique hybrid between MDMA-like and DOX/psychedelic-like activity”, the “dose leading to discernable psychoactive effects” value ([8]; aggregate of human data) was > 50 mg and the “dose up to which no hallucinogenic effects were observed” value ([8]; aggregate of human data) was 100 to 300 mg. For the same compound, the “combined score of DOM-like behavioral features” value [14] was “low combined score of DOM-like behavioral features”, the Emax [2] was > 70% and the “decrease … (DOx) counterpart” value [2] was 4-to-6 fold and 6 fold. The Emax ([2]; read-out: Emax (Gq)) was 80%, the “decrease in HTR count per 15 min compared to racemic DOPR” value ([1]; s.c.) was > 3 fold and the “dose of peak (maximum) HTR” value ([1]; s.c.) was 10 mg/kg. For the same compound, the “displacement of standard radioligands” value [15] was “more than 50%”, the Emax [16] was > 70% and the “activity at NET” value [17] was “essentially no activity”. The “decrease … (DOx) counterpart” value [9] was ~ 4.5 fold, the efficacy [9] was 83% and the brain penetration [18] was “high brain penetration”. For the same compound, the EC50 [19] was > 10000 nM, the “activity at SERT” value [20] was “essentially no activity” and the EC50 [21] was > 10000 nM. The “substitution for MDMA stimulus” value [22] was “full substitution for MDMA stimulus”, the EC50 [23] was > 10000 nM and the “activity at DAT” value [24] was “essentially no activity”. The Emax [7] was > 70%, the “substitution in LSD trained animals” value [25] was “substituted responding in LSD trained animals” and the serotonergic-like spasmogenic effect [26] was “weak serotonergic-like effect”. The “displacement of standard radioligands” value [27] was “more than 50%”.
